Measurements: ChEMBL document CHEMBL4308850, “Design of a True Bivalent Ligand with Picomolar Binding Affinity for a G Protein-Coupled Receptor Homodimer” (J Med Chem, 2018)
Active and inactive are the calls of the source. No cut-off for these calls is given here.

Experiments:
D(2) dopamine receptor [1] = target: T1, D(2) dopamine receptor (Homo sapiens, UniProt P14416); assay: Displacement of [3H]-YM-09151-2 from dopamine D2 receptor (unknown origin) in sheep brain striatum membranes after 2 hrs by scintillation counting; type: cell membranes; conditions: Ovis aries (sheep)
T1 sequence (P14416 whole entry): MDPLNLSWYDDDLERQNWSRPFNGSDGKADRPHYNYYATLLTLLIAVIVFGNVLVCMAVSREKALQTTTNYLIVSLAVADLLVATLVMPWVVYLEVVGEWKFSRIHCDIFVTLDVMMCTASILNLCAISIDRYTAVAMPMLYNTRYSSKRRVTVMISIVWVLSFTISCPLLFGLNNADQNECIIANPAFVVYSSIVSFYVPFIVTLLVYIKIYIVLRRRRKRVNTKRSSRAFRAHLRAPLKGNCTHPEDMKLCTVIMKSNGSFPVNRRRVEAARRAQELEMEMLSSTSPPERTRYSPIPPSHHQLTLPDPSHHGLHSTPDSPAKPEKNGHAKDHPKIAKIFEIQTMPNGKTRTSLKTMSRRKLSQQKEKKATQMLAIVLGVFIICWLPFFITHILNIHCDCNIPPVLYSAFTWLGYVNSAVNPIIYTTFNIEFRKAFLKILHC
Method in brief: (§1)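 Sheep striatal membranes (50 mM Tris-HCl pH 7.4, protease inhibitors; 0.2 mg protein/mL) incubated 2 h at room temperature in Tris-HCl with 10 mM MgCl2, 0.8 nM free [3H]YM-09151-2 and rising ligand concentrations; nonspecific binding with 30 μM dopamine. Filtration on PEI-soaked GF/C, scintillation counting; fitted to two-state dimer model. Lines 5 and 6: membranes preincubated 1 h with the named TAT-TM6 peptide first.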

D(2) dopamine receptor [2] = target: T1, D(2) dopamine receptor; assay: Antagonist activity at human dopamine D2 receptor expressed in CHO cells co-expressing A2A receptor assessed as reduction in sumanirole-induced response at 0.5 uM after 90 mins by DMR analysis; type: cell-based
Method in brief: (§2)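 CHO cells stably co-expressing human A2AR and D2R, seeded 7,000/well 24 h before assay (70–80% confluent). Washed into assay buffer (medium, 20 mM HEPES pH 7.15, 0.1% DMSO, 0.1% BSA), equilibrated 2 h at 24°C; 10 min baseline, antagonist added and read 30 min, then sumanirole (100 nM solution) added and DMR wavelength shift (pm) recorded ≥90 min; expressed as % maximal sumanirole effect.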

D(2) dopamine receptor [3] = target: T1, D(2) dopamine receptor; assay: Binding affinity to human dopamine D2 receptor transfected in HEK293 cells co-expressing nYFP (1 to 155 residues) and cYFP (156 to 238 residues) at 100 nM after 10 mins by fluorescence complementation assay; type: cell-based
Method in brief: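 HEK-293T cells transiently co-transfected (lipofectamine) with D2R-nYFP and D2R-cYFP; after 48 h, cells in HBSS with 0.1% glucose (20 μg protein, 50,000 cells/well) treated with 100 nM ligand or HBSS for 10 min. Fluorescence read at 530 nm emission, 400 nm excitation; background from cells lacking fusion proteins subtracted.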

D(2) dopamine receptor [4] = target: T1, D(2) dopamine receptor; assay: Antagonist activity at human dopamine D2 receptor expressed in CHO cells co-expressing A2A receptor assessed as reduction in sumanirole-induced response after 90 mins by DMR analysis; type: cell-based; method in brief: as §2
D(2) dopamine receptor [5] = target: T1, D(2) dopamine receptor; assay: Displacement of [3H]-YM-09151-2 from dopamine D2 receptor (unknown origin) in sheep brain striatum membranes preincubated with TAT-TM6 A2AR peptide for 1 h before addition of compound and radioligand and measured after 2 hrs by scintillation counting; type: cell membranes; method in brief: as §1
D(2) dopamine receptor [6] = target: T1, D(2) dopamine receptor; assay: Displacement of [3H]-YM-09151-2 from dopamine D2 receptor (unknown origin) in sheep brain striatum membranes preincubated with TAT-TM6 D2R peptide for 1 h before addition of compound and radioligand and measured after 2 hrs by scintillation counting; type: cell membranes; method in brief: as §1
D(2) dopamine receptor [7] = target: T1, D(2) dopamine receptor; conditions: CHO, 1 uM

Row | SMILES | K (D(2) dopamine receptor [1]) [nM] | inhibition (D(2) dopamine receptor [2]) | Activity (D(2) dopamine receptor [3]) | IC50 (D(2) dopamine receptor [4]) [nM] | K (D(2) dopamine receptor [5]) [nM] | K (D(2) dopamine receptor [6]) [nM] | inhibition (D(2) dopamine receptor [7])
1 | COC(=O)CN(CC(=O)NCCCOCCOCCOCCCNC(C)=O)CC(=O)NCCCOCCOCCOCCCNC(=O)CCC(=O)Nc1ccc(CCN2CN(c3ccccc3)C3(CCN(CCCC(=O)c4ccc(F)cc4)CC3)C2=O)cc1 | 1.5 | – | – | – | – | – | –
2 | O=C(O)CCC(=O)Nc1ccc(CCN2CN(c3ccccc3)C3(CCN(CCCC(=O)c4ccc(F)cc4)CC3)C2=O)cc1 | 0.7 | – | – | – | – | – | –
3 | COC(=O)CN(CC(=O)NCCCOCCOCCOCCCNC(=O)CCC(=O)Nc1ccc(CCN2CN(c3ccccc3)C3(CCN(CCCC(=O)c4ccc(F)cc4)CC3)C2=O)cc1)CC(=O)NCCCOCCOCCOCCCNC(=O)CCC(=O)Nc1ccc(CCN2CN(c3ccccc3)C3(CCN(CCCC(=O)c4ccc(F)cc4)CC3)C2=O)cc1 | 0.07 | Active | – | – | – | – | –
4 | COC(=O)CN(CC(=O)NCCOCCOCCNC(=O)CCC(=O)Nc1ccc(CCN2CN(c3ccccc3)C3(CCN(CCCC(=O)c4ccc(F)cc4)CC3)C2=O)cc1)CC(=O)NCCOCCOCCNC(=O)CCC(=O)Nc1ccc(CCN2CN(c3ccccc3)C3(CCN(CCCC(=O)c4ccc(F)cc4)CC3)C2=O)cc1 | 0.021 | Active | inactive | 15 | 0.05 | 1.1 | –
5 | COC(=O)CN(CC(=O)NCCOCCOCCNC(C)=O)CC(=O)NCCOCCOCCNC(=O)CCC(=O)Nc1ccc(CCN2CN(c3ccccc3)C3(CCN(CCCC(=O)c4ccc(F)cc4)CC3)C2=O)cc1 | 0.77 | – | inactive | 280 | 0.8 | 0.8 | –
6 | O=C(CCCN1CCC2(CC1)C(=O)NCN2c1ccccc1)c1ccc(F)cc1 | – | – | – | – | – | – | Active
